# Assay outcomes deposited in PubChem by Broad Institute.
# This is a sample that favours compounds with a hit; in the whole collection about 3.5% have one here.
# esBAF inh: Bmi1 luciferase reporter increase in mESCs, primary screen, esBAF inhibitor project, mouse ES cells, Bmi1 luciferase knock-in, single point | 24 h; 100% = twice the neutral-well signal | reporter increase, % at 12.5 µM | 350,000 tested, 2% active; in the data active = activation above about 40%; inconclusive = no clear call, values can overlap the other calls;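 also: 0% = median of the plate's neutral control wells and 100% = double that signal; a rise in the Bmi1 reporter signal indicates esBAF inhibition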
# Cneo AK release: Cryptococcus neoformans cell lysis inducers, primary screen, AK release luminescence, single concentration; C. neoformans lysis, adenylate kinase release luminescence, 4 h; normalised: neutral wells 0, clomiphene wells 100; 360,000 tested, 0.2% active; lysis activity, % at 15 µM; AID 651654, 2012;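 active = mean lysis activity across replicates of at least 80%, whatever share of replicates individually reach that level; inactive = mean lysis activity below 80%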
#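 Material – log-phase Cryptococcus neoformans yeast cells · Input – 5 × 10^6 yeast cells/mL · Medium – fresh YPD growth medium · Doses – single compound concentration per well · Timing – static 4 h at 37 °C with compound, 1 h detection · Detection – adenylate kinase release luminescence · Read-out – signal increase indicating cell lysis · Control set – Clomiphene as positive lysis control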
# ERAP1 HTS inh: human ERAP1 aminopeptidase inhibitors, primary screen, biochemical, single point, plate reader. inhibition, % at 10.7 µM. AID 652197, 2013. 340,000 tested, 0.15% active. Endoplasmic reticulum aminopeptidase 1 (Homo sapiens), Q9NZ08. recombinant ERAP1, Leu-AMC fluorescence, 60 min;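 active = mean replicate inhibition of at least 30%, or all replicates individually reaching that 30% level; inactive = mean below 30% and not every replicate reaching it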;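 also: 0% = neutral control wells and 100% = L-leucinethiol positive control wells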
# Target sequence (Q9NZ08 whole entry, looked up): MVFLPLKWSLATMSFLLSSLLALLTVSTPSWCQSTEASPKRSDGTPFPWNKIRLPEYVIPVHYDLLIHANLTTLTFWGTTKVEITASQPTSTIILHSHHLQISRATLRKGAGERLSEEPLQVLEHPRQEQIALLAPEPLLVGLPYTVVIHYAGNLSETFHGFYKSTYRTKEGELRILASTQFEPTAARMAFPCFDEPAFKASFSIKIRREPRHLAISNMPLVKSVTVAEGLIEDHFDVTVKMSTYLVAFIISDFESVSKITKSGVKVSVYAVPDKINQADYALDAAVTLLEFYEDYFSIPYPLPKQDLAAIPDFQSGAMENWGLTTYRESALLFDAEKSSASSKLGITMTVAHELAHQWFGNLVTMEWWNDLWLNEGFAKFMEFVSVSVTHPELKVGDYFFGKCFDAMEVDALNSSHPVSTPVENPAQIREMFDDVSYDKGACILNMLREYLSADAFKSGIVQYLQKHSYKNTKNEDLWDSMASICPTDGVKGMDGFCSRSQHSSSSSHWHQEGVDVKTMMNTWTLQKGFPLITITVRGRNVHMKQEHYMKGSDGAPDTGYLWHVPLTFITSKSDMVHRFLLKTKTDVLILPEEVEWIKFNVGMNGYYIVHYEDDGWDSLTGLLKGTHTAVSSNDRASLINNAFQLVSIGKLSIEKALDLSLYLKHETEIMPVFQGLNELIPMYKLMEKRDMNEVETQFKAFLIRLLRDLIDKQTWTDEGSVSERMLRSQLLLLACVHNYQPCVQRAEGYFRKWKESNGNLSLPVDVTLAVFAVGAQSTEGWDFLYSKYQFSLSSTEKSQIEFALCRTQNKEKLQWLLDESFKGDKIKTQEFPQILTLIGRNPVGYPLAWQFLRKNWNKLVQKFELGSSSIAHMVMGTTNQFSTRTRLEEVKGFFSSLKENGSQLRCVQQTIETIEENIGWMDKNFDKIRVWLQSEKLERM
# MITF act: activators of MITF-driven TRPM1 promoter reporter, primary screen, cell-based, SK-MEL-5, luciferase, single point. AID 588334, 2011. 300,000 tested, 0.75% active. activation, % at 12.5 µM. SK-MEL-5 TRPM1-promoter luciferase, 24 h; % of positive control, neutral wells = 0;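 active = mean activation of at least 80% with every replicate also reaching 80%; inconclusive = mean reaches 80% but some replicate falls short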;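 also: 0% = neutral control wells and 100% = parthenolide positive control wells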
# Env fusion inh: inhibitors of HIV-1 Env-driven cell-cell fusion, primary screen, HeLa-JRFL effector, CEM21 target cells, luciferase; inhibition, % at 12.3 µM; 360,000 tested, 1.1% active; AID 651610, 2012;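 active = mean replicate inhibition score of at least 50 and every replicate individually at or above 50; inconclusive = only one of the two criteria met; inactive = mean below 50 and not all replicates reaching 50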;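 also: 0% = plate neutral controls and 100% = maraviroc near 300 nM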
# Wnt bcat act: Wnt/beta-catenin pathway activators, primary screen, cell-based, plate reader, single point. activation, % at 9.35 µM. 300,000 tested, 1.2% active. Wnt/beta-catenin reporter cell assay, activator. AID 743398, 2014; in the data active = activation above about 30%, passing the limit was not always enough; inconclusive = no clear call, values can overlap the other calls;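 also: 0% = neutral control wells and 100% = positive control wells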
# esBAF Ring1 qPCR: Ring1 mRNA increase in mouse ESCs, confirmation, esBAF inhibitor project, cell-based, mouse ESC, RT-qPCR, cherry-pick; shares compounds with esBAF inh; mouse ESC E14, Ring1 mRNA RT-qPCR fold change; fold change at 33 µM; 550 tested, under 10 active;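 active = Ring1 gene expression raised more than 2-fold over untreated cells in both replicates at either tested dose; inconclusive = only one replicate above 2-fold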;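 also: Ring1 transcript normalised to actin housekeeping signal by TaqMan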
# Fgf4 repress: Fgf4 mRNA decrease in mouse ESCs, confirmation, esBAF inhibitor project, cell-based, mouse ESC, RT-qPCR, cherry-pick | shares compounds with esBAF inh | mouse ESC E14, Fgf4 mRNA qPCR fold change; hits give low values | Fgf4 expression fold change at 33 µM | 550 tested, 4% active | AID 743177, 2013;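 active = Fgf4 expression under 0.8 fold of control in both repeat measurements at one or both tested doses; inconclusive = under 0.8 fold in just a single repeat measurement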;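 also: Fgf4 transcript normalised to actin in duplex TaqMan qPCR; cells exposed to compound for 24 h before lysis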
# esBAF Bmi1 qPCR: esBAF inhibition via Bmi1 de-repression, confirmation, cell-based, RT-qPCR, mouse ESC, single point, cherry-pick | fold change at 33 µM | 550 tested, under 10 active | mouse ESE14 ES cells, Bmi1 mRNA qPCR fold; hits give high values | AID 743180, 2013 | shares compounds with esBAF inh;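 active = Bmi1 expression fold change above 6 at either tested concentration, seen in replicate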;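 also: higher fold means more Bmi1 de-repression and stronger esBAF inhibition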
# A549 tox SP: A549 cell cytotoxicity, cytotoxicity control, plate reader, single point, cherry-pick. 550 tested, under 10 active. shares compounds with esBAF inh. AID 743188, 2013. cell viability change % (negative = cytotoxic), % at 25 µM, hits read low; call rule not given here
# HepG2 tox SP: HepG2 cell cytotoxicity, cytotoxicity control, plate reader, single point, cherry-pick; shares compounds with esBAF inh; hits give low values; activity change, negative = inhibition, % at 25 µM; 550 tested, 4% active; AID 743189, 2013; in the data active = activity change below about -50%
# HEK293 cytotox SP: HEK293 cell cytotoxicity, cytotoxicity control, plate reader, single point, cherry-pick. shares compounds with esBAF inh. activity change, negative = inhibition, % at 25 µM, hits read low. 550 tested, 3% active. AID 743190, 2013; in the data active = activity change below about -38%, passing the limit was not always enough
# * marks the source's active call; other numbers are inactive results; i = inactive; ? = inconclusive; / = not tested or not shown; [ ] = remark or other dose.
SMILES,esBAF inh,Cneo AK release,ERAP1 HTS inh,MITF act,Env fusion inh,Wnt bcat act,esBAF Ring1 qPCR,Fgf4 repress,esBAF Bmi1 qPCR,A549 tox SP,HepG2 tox SP,HEK293 cytotox SP
CC(C)NC(=O)C1CCN(C(=O)c2ccc(-c3ccccc3)cc2)CC1,4,-3,/,9,/,/,/,/,/,/,/,/
Cn1c(C(=O)NC2CCCCC2)cc2c(=O)n3ccccc3nc21,33,-7,-103,?,-4,12,/,/,/,/,/,/
O=C(N/N=C/C(Cl)=C\c1ccccc1)c1cnccn1,/,-24,/,27,-48,/,/,/,/,/,/,/
Cc1noc(C)c1NC(=O)N(C)C[C@H]1Oc2ccc(NC(=O)CCC(F)(F)F)cc2C(=O)N([C@@H](C)CO)C[C@H]1C,1,-1,0,/,-14[16.7 µM],/,/,/,/,/,/,/
Cc1nc2c(sc3nc4c(cc32)COC(C)(C)C4)c(=O)n1Cc1ccccc1,64*,0,/,60,/,/,1.2,0.81,1.1,2,-29,-16
O=C1C(=C2CCc3ccccc32)Cc2ccccc21,71*,-8,-4,/,-64,5,1.2,1.1,1.5,-3,22,-3
Cc1ccc(S(=O)(=O)Nc2cccc3c2O[C@@H](CN(C)C(=O)NC(C)C)[C@@H](C)CN([C@H](C)CO)C3=O)cc1,3,0,-1,/,/,/,/,/,/,/,/,/
CC(=O)c1c(C)[nH]c(C(=O)OCc2ccc(Br)cc2)c1C,64*,/,1,31,18,5,1.4,1.1,2,-8,-24,-22
CN1C(=O)c2cc(NC(=O)Nc3cccc(Cl)c3)ccc2OC[C@H]2O[C@H](CC(=O)NCCc3ccncc3)CC[C@@H]21,8,-7,0,/,/,/,/,/,/,/,/,/
COc1cccc(-c2cc(C(=O)NC3CCCCC3)no2)c1,59*,4,-6,115*,-60,4,1.2,0.88,1.4,-4,-18,-6
C(=NN=Cc1c[nH]c2ccccc12)c1c[nH]c2ccccc12,74*,0,-2,/,-51,46*,1.2,0.96,1.6,0,-26,-3
C[C@@H]1CCCCO[C@H](CN(C)Cc2ccncc2)[C@H](C)CN([C@H](C)CO)C(=O)c2cc(NC(=O)Nc3ccc4c(c3)OCO4)ccc2O1,3,-4,0,/,-25[16.7 µM],/,/,/,/,/,/,/
CO[C@@H]1CN(C)C(=O)c2ccc(NC(=O)c3cnccn3)cc2OC[C@H](C)N(C(=O)C2CC2)C[C@@H]1C,3,-2,-1,/,/,/,/,/,/,/,/,/
C[C@@H]1CN([C@@H](C)CO)C(=O)c2cc(NS(C)(=O)=O)ccc2O[C@H]1CN(C)S(=O)(=O)c1ccc(F)cc1,0,5,0,/,/,/,/,/,/,/,/,/
O/N=C\c1cnc(N2CCN(c3ccccc3)CC2)s1,84*,-2,-3,?,-19,-1,0.95,0.85,1.6,-7,-36,-8
C[C@H]1CN([C@@H](C)CO)C(=O)Cc2cc(NS(=O)(=O)c3ccccc3)ccc2O[C@H]1CN(C)C(=O)Nc1cccc2ccccc12,0,-1,0,/,5[16.7 µM],/,/,/,/,/,/,/
N#Cc1ccc(C23OCCN2CCn2nc4ccccc4c23)cc1 (stereo unspecified),3,-2,2,-22,-11,-2,/,/,/,/,/,/
c1ccc(-c2noc(CC3CCCCC3)n2)cc1,58*,-1,-7,?,-15,10,1.2,1.2,1.1,-6,-21,-5
C[C@H]1CN([C@@H](C)CO)C(=O)c2cc(NC(=O)Cc3cn(C)c4ccccc34)ccc2O[C@@H]1CN(C)C(=O)NC1CCCCC1,0,1,0,/,1[16.7 µM],/,/,/,/,/,/,/
Fc1cccc(-c2ncc(-c3ccccc3)o2)c1,73*,-1,-2,49,-24,42*,1.2,0.99,1.7,-6,2,-17
O=C(NC1CCCCC1)c1n[nH]c2c1CC(c1ccccc1)CC2 (stereo unspecified),70*,1,-2,61,-92,26,1.2,0.9,1.5,-5,-6,3
c1ccc(-c2nc3c(ccc4ccccc43)[nH]2)nc1,100*,/,/,17,/,/,0.95,1.1,3.1,-6,-13,-8
COc1ccc(Cl)cc1C(=O)NNC(=O)c1cccs1,55*,2,3,38,-172,0,1.3,0.96,1.4,-3,-35,-15
O=C(NC1CCCCC1)c1ccc(-c2ccccc2)cc1,70*,-2,9,68,-28,22,1.4,0.99,1.5,-3,-34,-6
Cc1noc(C)c1S(=O)(=O)Nc1ccc2c(c1)C(=O)N([C@H](C)CO)C[C@H](C)[C@@H](CN(C)C(=O)Nc1ccccc1)OCCCC[C@@H](C)O2,-3,-8,1,/,-38[16.7 µM],/,/,/,/,/,/,/
SMILES,esBAF inh,Cneo AK release,ERAP1 HTS inh,MITF act,Env fusion inh,Wnt bcat act,esBAF Ring1 qPCR,Fgf4 repress,esBAF Bmi1 qPCR,A549 tox SP,HepG2 tox SP,HEK293 cytotox SP
Cc1ccc(C(C)C)c(OCC(=O)NCC(c2cccs2)N2CCOCC2)c1 (stereo unspecified),-5,-1,0,-9,-16,-22,/,/,/,/,/,/
O=C(NC1CCCC1)c1cc(-c2ccccc2O)on1,61*,4,0,106*,-15,2,1.3,0.8,1.4,-13,9,-6
CCn1c(COc2ccccc2C)nc2ccccc21,65*,11,/,?,/,/,1.1,0.94,1.8,-7,1,-14
COc1ccc(OCc2cc(C(=O)NC(C)c3csc(C)n3)no2)c(Cl)c1 (stereo unspecified),66*,-1,-2,64,-33,29,1.2,0.83,1.2,-4,-29,-12
Cc1ccc(C)c(OCc2cc(C(=O)N3CCN(c4ccccc4)CC3)no2)c1,/,6,0,78,/,28,/,/,/,/,/,/
COc1ccc(NC(=O)N(C)C[C@H]2OCCCC[C@H](C)Oc3ccc(NC(=O)C4CCCCC4)cc3C(=O)N([C@H](C)CO)C[C@@H]2C)cc1,13,-2,3,/,-21[16.7 µM],/,/,/,/,/,/,/
COc1ccccc1NC(=O)N[C@@H]1CC[C@H](CC(=O)NCc2ccc(Cl)c(Cl)c2)O[C@H]1CO,4,1,0,/,/,/,/,/,/,/,/,/
